We go through seven molecules from article PMC11608545 (International Journal of Nanomedicine, 2024).

Values after ≈ are worked out from the molar mass of the structure shown.

Data set [1] concerns MCF-7. The data set can be described thus: Antiproliferative activity, SRB assay. To be noted: for calculated selectivity index SI: IC50 MCF-10A / IC50 MCF-7. Type of data set: cell-based, human.
In data set [2] the test system is caspase-3/7 in MDA-MB-468 cells. Nature of the data set: Caspase-3/7 activity determination. Type of data set: cell-based, human. To be noted: MDA-MB-468, 24 h or 72 h, 1.5 × IC50.
The test system of data set [3] is A-549. The data set can be described thus: Antiproliferative activity, SRB assay. The format is cell-based, human. The note with it: for calculated selectivity index SI: IC50 MCF-10A / IC50 A-549.
For data set [4], the system named is MCF-10A. Nature of the data set: cells. The format is cell-based, human.
Data set [5] concerns MDA-MB-468. The data set can be described thus: Antiproliferative activity, SRB assay. Type of data set: cell-based, human. The note with it: for calculated selectivity index SI: IC50 MCF-10A / IC50 MDA-MB-468; for IC50: MDA-MB-468, 72 h.
For data set [6], the system named is MV4-11 cells. The data set can be described thus: Cell cycle analysis. Type of data set: cell-based, human. To be noted: MV4-11, 72 h, 1.5 × IC50.
Data set [7] deals with caspase-3/7 in MV4-11 cells. Nature of the data set: Caspase-3/7 activity determination. Type of data set: cell-based, human. To be noted: MV4-11, 24 h or 72 h, 1.5 × IC50.
Data set [8] has as its system MDA-MB-468 cells. Nature of the data set: Cell cycle analysis. To be noted: MDA-MB-468, 72 h, 1.5 × IC50. Type of data set: cell-based, human.
Data set [9] deals with PC-3. The data set can be described thus: Antiproliferative activity, SRB assay. The format is cell-based, human. To be noted: for calculated selectivity index SI: IC50 MCF-10A / IC50 PC3.
In data set [10] the test system is MV4-11. The data set can be described thus: Antiproliferative activity, MTT assay. Type of data set: cell-based, human. To be noted: for calculated selectivity index SI: IC50 MCF-10A / IC50 MV4-11; for IC50: MV4-11, 72 h.
The test system of data set [11] is MV4-11 cells. Nature of the data set: Apoptosis determination by Annexin V staining. The note with it: MV4-11, 1.5 × IC50. The format is cell-based, human.
For data set [12] the following is noted: background statement, no reference given, cited from earlier work.
Data set [13] has as its system selected cancer cell lines (MV4-11, A549, PC-3, MDA-MB-468, MCF-7). Nature of the data set: Antiproliferative activity, all studied cancer cell lines together. The format is cell-based, human. To be noted: read-out: IC50 values, range over all studied cancer cell lines; 72 h. The gist of the method: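 Cells were seeded 24 h before treatment at 0.5×10^4 (A549), 0.75×10^4 (MDA-MB-468, MCF-7) or 1×10^4 (PC-3, MV4-11) cells/well. They were exposed 72 h to test compound at 1–625 μM in medium; loaded nanocarrier was dosed by encapsulated conjugate. Read-out was MTT (MV4-11) or SRB (others). Triplicates, 3–5 independent runs; IC50 per run, mean ± SD.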

Where [14] appears, read: SRB, n.a. = not active in the range concentration (5–625 μM).

Consider `COc1ccc2c(c1)c(CC(=O)OC[C@@H](O)COP(=O)([O-])OCC[N+](C)(C)C)c(C)n2C(=O)c1ccc(Cl)cc1` [IND-LPC, 1-indomethacinoyl-2-hydroxy-sn-glycero-3-phosphocholine], for which the “calculated selectivity index SI” value in data set [1] is 0.87; in data set [3], 0.25; in [5] it was 2.56; in [9], 0.48; in data set [10], 2.23. The IC50 – broadly, the concentration that gives 50% inhibition – in [1] (MCF-7, 72 h, SRB) was found to be 7.9 ± 0.7 µM; in [3] (A-549, 72 h, SRB) it was 27.2 ± 4.9 µM; in data set [5] (setting [14]) it was 2.7 ± 0.5 µM; in data set [9] (PC3, 72 h, SRB), 14.4 ± 2.9 µM; in data set [10] (MTT), 3.1 ± 0.5 µM. In addition, the caspase-3/7 activation result in data set [2] and in data set [7] was “higher level after 24 h than 72 h” throughout. Also, the “toxicity towards MCF-10A at the active doses” value in [4] (at 3.1 μM and 2.7 μM) is “not toxic”. The “fold lower IC50 than free IND” value is recorded as 100 fold in data set [5] (MDA-MB-468) and 66 fold in data set [10] (MV4-11). Besides, in data set [5] (MDA-MB-468 vs MCF-7), the “times more active against MDA-MB-468 than MCF-7” value was 3 times. The “effect on cell cycle / cell death” value in data set [6] is recorded as “strongly induced cell death”; in data set [8], “strongly induces breast cancer cell death”. Also, the “effect on number of apoptotic (AnV+/PI+) cells” value in data set [11] was “slightly increased”.
Consider `CCCCCCCCCCCCCCCCCC(=O)O[C@H](COC(=O)Cc1c(C)n(C(=O)c2ccc(Cl)cc2)c2ccc(OC)cc12)COP(=O)([O-])OCC[N+](C)(C)C` [IND-SA-PC, 1-indomethacinoyl-2-stearoyl-sn-glycero-3-phosphocholine], for which the “calculated selectivity index SI” value in [1] is recorded as 1.33; in data set [3], 1.51; in data set [5], 1.42; in data set [9], 1.46; in [10], 1.90. For the same molecule, the IC50 is 230 ± 10.3 µM in data set [1] (MCF-7, 72 h, SRB); 201 ± 23.5 µM in [3] (A-549, 72 h, SRB); 214 ± 46.1 µM in data set [5] (setting [14]); 209 ± 18.3 µM in [9] (PC3, 72 h, SRB); 160 ± 59.7 µM in [10] (MTT).
`CCCCCCCCCCCCCCCC(=O)OC[C@H](COP(=O)([O-])OCC[N+](C)(C)C)OC(=O)Cc1c(C)n(C(=O)c2ccc(Cl)cc2)c2ccc(OC)cc12` [PA-IND-PC, 1-palmitoyl-2-indomethacinoyl-sn-glycero-3-phosphocholine]: the “calculated selectivity index SI” value in data set [1] is listed as 1.12; in data set [3] it was 1.33; in [5], 1.10; in data set [9], 1.33; in [10], 1.16. For the same molecule, the IC50 in data set [1] (MCF-7, 72 h, SRB) was 276 ± 134 µM; in data set [3] (A-549, 72 h, SRB) it was 233 ± 108 µM; in [5] (setting [14]) it was 281 ± 35.9 µM; in data set [9] (PC3, 72 h, SRB) it was 233 ± 0.6 µM; in [10] (MTT), 268 ± 34.3 µM.
As to `COc1ccc2c(c1)c(CC(=O)O)c(C)n2C(=O)c1ccc(Cl)cc1` [IND, indomethacin, reference compound], the IC50 in data set [1] (Homo sapiens, MCF7, 72 h) was 187 ± 19.4 µM; in data set [3] (Homo sapiens, A549, 72 h) it was 121 ± 31.6 µM; in data set [4] (Homo sapiens, MCF-10A, 72 h) it was 191 ± 11.4 µM; in [5] (Homo sapiens), 270 ± 56.3 µM; in [9] (Homo sapiens, PC-3, 72 h) it was 160 ± 61.5 µM; in data set [10] (Homo sapiens) it was 204 ± 41.5 µM. For the same molecule, in data set [12], the “Biopharmaceutical Classification System (BCS) class” value is “Class II”. For the same molecule, the water solubility in data set [12] (pH7) was 105.2 µg/mL (≈ 294 µM).
As to `CCCCCCCCCCCCCCCC(=O)O[C@H](COC(=O)Cc1c(C)n(C(=O)c2ccc(Cl)cc2)c2ccc(OC)cc12)COP(=O)([O-])OCC[N+](C)(C)C` [IND-PA-PC, 1-indomethacinoyl-2-palmitoyl-sn-glycero-3-phosphocholine], the IC50 in [1] (MCF-7, 72 h, SRB) came out at 424 ± 14.4 µM; in data set [3] (A-549, 72 h, SRB), 423 ± 84.1 µM; in data set [9] (PC3, 72 h, SRB), 563 ± 75.1 µM; in data set [10] (MTT), 430 ± 104 µM.
Take `CCCCCCCC/C=C\CCCCCCCC(=O)OC[C@H](COP(=O)([O-])OCC[N+](C)(C)C)OC(=O)Cc1c(C)n(C(=O)c2ccc(Cl)cc2)c2ccc(OC)cc12` [OA-IND-PC, 1-oleoyl-2-indomethacinoyl-sn-glycero-3-phosphocholine]: the “calculated selectivity index SI” value in data set [1] is recorded as 1.70; in data set [3] it was 1.89; in [5], 1.80; in [9], 1.75; in [10], 1.80. Moreover, the IC50 was 59.8 ± 2.1 µM in data set [1] (MCF-7, 72 h, SRB); 53.8 ± 1.2 µM in data set [3] (A-549, 72 h, SRB); 56.4 ± 0.6 µM in [5] (setting [14]); 33.5 to 67.5 µM in data set [13]; 58 ± 11.9 µM in data set [9] (PC3, 72 h, SRB); 56.3 ± 0.8 µM in data set [10] (MTT). For the same molecule, the “effect on cell cycle / cell death” value in [6] is listed as “strongly induced cell death”; in data set [8] it was “stopped the cell cycle in the G0/G1 phase, but did not induce cell death”. Moreover, in data set [7], the caspase-3/7 activation result was “strongly increased caspase activity in MV4-11 cells after 72 h”. Also, the “effect on number of apoptotic (AnV+/PI+) cells” value in data set [11] is given as “slightly increased”.
As for `CCCCCCCCCCCCCCCCCC(=O)OC[C@H](COP(=O)([O-])OCC[N+](C)(C)C)OC(=O)Cc1c(C)n(C(=O)c2ccc(Cl)cc2)c2ccc(OC)cc12` [SA-IND-PC, 1-stearoyl-2-indomethacinoyl-sn-glycero-3-phosphocholine], the “calculated selectivity index SI” value in [1] was 1.87; in data set [3], 2.22; in data set [5], 1.87; in [9], 2.34; in data set [10] it was 1.64. Also, the IC50 in data set [1] (MCF-7, 72 h, SRB) turned out to be 288 ± 22.2 µM; in data set [3] (A-549, 72 h, SRB), 243 ± 15.7 µM; in data set [5] (setting [14]), 289 ± 12.2 µM; in [9] (PC3, 72 h, SRB), 230 ± 15.8 µM; in [10] (MTT) it was 329 ± 34.6 µM.
